Test results as given in ChEMBL document CHEMBL4219238, “Design, synthesis, molecular modelling and in vitro cytotoxicity analysis of novel carbamate derivatives as inhibitors of Monoacylglycerol lipase” (Bioorg Med Chem, 2018).
pEC50, pIC50: −log10 of the molar value. The source made the active and inactive calls. The calls are words filed in the database; no cut-off is given here.

How the values were obtained:
[1] = tested on: B16-F10; experiment: Antiproliferative activity against mouse B16F10 cells at 10 uM after 48 hrs by Cyto Tracker red dye based flow cytometry; format: functional, cell-based
Method in brief: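 B16-F10 cells (Iscove's medium, 10% heat-inactivated FBS, 37 °C, 5% CO2) exposed to compound or DMSO for 48 h, stained with CytoTrack Red 628/643 and analysed by flow cytometry. Proliferation index (average number of cells that an initial cell became) expressed as fold change over DMSO control; n = 3; one-way ANOVA with Tukey post-test.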

[2] = target: T1, Monoglyceride lipase (Mus musculus, UniProt O35678); experiment: Inhibition of MAGL in mouse B16-F10 cells using 7-HRA as substrate preincubated for 60 mins followed by substrate addition measured every 2.5 mins for 2 hrs by fluorescence assay; format: cell-based; details: for pIC50: read-out: IC50
T1 sequence (O35678 whole entry): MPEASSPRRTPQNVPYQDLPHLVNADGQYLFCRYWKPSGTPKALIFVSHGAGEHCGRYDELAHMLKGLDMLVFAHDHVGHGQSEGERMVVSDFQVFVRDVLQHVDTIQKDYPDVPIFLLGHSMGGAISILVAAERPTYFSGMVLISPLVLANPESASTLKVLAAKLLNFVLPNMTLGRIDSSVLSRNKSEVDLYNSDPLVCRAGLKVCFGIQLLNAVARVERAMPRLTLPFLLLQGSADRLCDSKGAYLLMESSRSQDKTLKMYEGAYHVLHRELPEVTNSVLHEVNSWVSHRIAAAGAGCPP

[3] = tested on: MCF7; experiment: Induction of apoptosis in human MCF7 cells at 10 nM after 48 hrs by Annexin V-FITC/propidium iodide staining based flow cytometry; format: functional, cell-based
[4] = tested on: MCF7; experiment: Induction of apoptosis in human MCF7 cells at 10 uM after 48 hrs by Annexin V-FITC/propidium iodide staining based flow cytometry; format: functional, cell-based
Method in brief: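 HEK293T (DMEM with 10% FBS) or MCF7 (DMEM/Ham's F-12 1:1, 10% FBS) cells treated 48 h with 10 μM compound or DMSO. Staining with Alexa Fluor 488 annexin V plus 5 μg/ml PI in HEPES/NaCl/CaCl2 binding buffer; 10,000 cells per sample read by flow cytometry; n = 3, mean ± S.E.M.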

[5] = target: T2, Fatty-acid amide hydrolase 1 (Homo sapiens) (UniProt O00519); experiment: Inhibition of human FAAH at 10 uM using AAMCA as substrate preincubated for 1 hr followed by substrate addition measured after 30 mins by fluorescence assay relative to control
T2 sequence (whole entry): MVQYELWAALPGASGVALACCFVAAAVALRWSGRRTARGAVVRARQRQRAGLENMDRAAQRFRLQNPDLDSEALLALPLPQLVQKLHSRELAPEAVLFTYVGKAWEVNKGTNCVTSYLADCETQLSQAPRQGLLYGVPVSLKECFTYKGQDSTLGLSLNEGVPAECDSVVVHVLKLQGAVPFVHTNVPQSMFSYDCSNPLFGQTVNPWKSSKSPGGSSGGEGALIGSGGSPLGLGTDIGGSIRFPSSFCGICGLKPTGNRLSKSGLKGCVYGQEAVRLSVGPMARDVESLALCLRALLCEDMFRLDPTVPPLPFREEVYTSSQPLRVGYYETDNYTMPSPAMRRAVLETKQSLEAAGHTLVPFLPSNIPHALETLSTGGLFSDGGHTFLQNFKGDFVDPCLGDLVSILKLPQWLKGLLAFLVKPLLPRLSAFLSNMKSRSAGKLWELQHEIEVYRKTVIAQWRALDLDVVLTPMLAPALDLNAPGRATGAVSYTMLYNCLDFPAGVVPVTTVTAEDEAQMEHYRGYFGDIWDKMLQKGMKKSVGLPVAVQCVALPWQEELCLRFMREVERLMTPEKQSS
Method in brief: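 Recombinant human FAAH (C-terminal His-tagged, Sf21), 1 U/well, in 50 mM Tris-HCl, 1 mM EDTA, pH 9, preincubated 1 h at room temperature with 10 μM compound (final). AAMCA added to 20 μM final; fluorescence (ex 360/em 460 nm) read every 3 min for 30 min. Rate by linear regression, no-enzyme background subtracted, normalised to no-inhibitor control.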

[6] = tested on: B16-F10; experiment: Induction of apoptosis in mouse B16F10 cells assessed as necrotic cells at 10 uM after 48 hrs by Annexin V-FITC/propidium iodide staining based flow cytometry (reference value: 2.62%); format: functional
[7] = target: T3, Monoglyceride lipase (Homo sapiens) (UniProt Q99685); experiment: Inhibition of MAGL in human MCF7 cells at 10 uM using 7-HRA as substrate preincubated for 6 hrs followed by substrate addition by fluorescence assay; format: cell-based
T3 sequence (whole entry): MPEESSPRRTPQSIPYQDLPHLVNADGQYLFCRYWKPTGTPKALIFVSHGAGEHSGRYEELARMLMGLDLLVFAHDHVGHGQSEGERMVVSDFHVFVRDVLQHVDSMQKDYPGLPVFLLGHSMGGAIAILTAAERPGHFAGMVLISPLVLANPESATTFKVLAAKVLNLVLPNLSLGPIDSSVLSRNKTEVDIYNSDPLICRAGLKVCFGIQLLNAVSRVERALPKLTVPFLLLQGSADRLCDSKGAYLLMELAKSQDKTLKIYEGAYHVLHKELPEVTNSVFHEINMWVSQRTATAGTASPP
Method in brief: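 MCF7 cells cultured 6 h with 10 μM compound or DMSO, then lysed; MAGL activity measured on total cell lysate using the 7-HRA fluorogenic assay.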

[8] = target: T3, Monoglyceride lipase (Homo sapiens); experiment: Inhibition of recombinant human MAGL assessed as residual activity at 10 uM using 7-HRA as substrate preincubated for 60 mins followed by substrate addition by fluorescence assay relative to control
Method in brief: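 Recombinant human MAGL (C-terminal His-tagged, E. coli), 25 ng/well, in 50 mM Tris-HCl pH 7.4, 1 mM EDTA, 10% DMSO final. Preincubated with inhibitor or DMSO 60 min at room temperature, then 5 μM 7-HRA (final) added. Resorufin fluorescence (ex 571/em 588 nm) converted via calibration curve. Rates from linear regression, no-enzyme background subtracted, normalised to no-inhibitor control. IC50 taken at 30 min by variable-slope sigmoid fit.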

[9] = target: T4, Monoglyceride lipase (Mus musculus) (UniProt O35678); experiment: Inhibition of MAGL in mouse B16-F10 intact cells at 10 uM using 7-HRA as substrate preincubated for 6 hrs followed by substrate addition by fluorescence assay; format: cell-based
T4 sequence (whole entry): T1 sequence (O35678 whole entry)
Method in brief: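 Intact B16-F10 cells cultured 6 h with compound or DMSO, homogenised 30 min at 4 °C in lysis buffer and spun 1,500 × g 5 min. 1 μg lysate assayed with 10 μM 7-HRA (ex 571/em 588 nm); 5-min values reported; mean ± SEM, n = 3.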

[10] = target: T5, Monoglyceride lipase (Homo sapiens, UniProt Q99685); experiment: Inhibition of recombinant human MAGL using 7-HRA as substrate preincubated for 60 mins followed by substrate addition by fluorescence assay; details: for pIC50: read-out: IC50
T5 sequence (Q99685 whole entry): T3 sequence (whole entry)

[11] = tested on: B16-F10; experiment: Induction of apoptosis in mouse B16F10 cells assessed as live cells at 10 uM after 48 hrs by Annexin V-FITC/propidium iodide staining based flow cytometry (reference value: 88.04%); format: functional
[12] = tested on: B16-F10; experiment: Induction of apoptosis in mouse B16F10 cells assessed as early apoptotic cells at 10 uM after 48 hrs by Annexin V-FITC/propidium iodide staining based flow cytometry (reference value: 1.75%); format: functional
[13] = tested on: B16-F10; experiment: Induction of apoptosis in mouse B16F10 cells assessed as late apoptotic cells at 10 uM after 48 hrs by Annexin V-FITC/propidium iodide staining based flow cytometry (reference value: 7.39%); format: functional
[14] = target: T1, Monoglyceride lipase; experiment: […] of MAGL in mouse B16-F10 cells using 7-HRA as substrate preincubated for 60 mins followed by substrate addition measured every 2.5 mins for 2 hrs by fluorescence assay; format: cell-based
[15] = tested on: MCF7; experiment: Induction of apoptosis in human MCF7 cells at 20 uM after 48 hrs by Annexin V-FITC/propidium iodide staining based flow cytometry; format: functional, cell-based
Method in brief: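 MCF7 cells grown in 50% DMEM high glucose / 50% Ham's F-12 with 10% heat-inactivated FBS at 37 °C, 5% CO2, then exposed 48 h to compound or DMSO vehicle. Cells stained with annexin V plus 5 µg/ml PI in HEPES/NaCl/CaCl2 binding buffer. Flow cytometry on 10,000 cells per sample. Apoptotic = AnnV+/PI− plus AnnV+/PI+. n=3, mean ± S.E.M.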

## O=C(Nc1cccc(-c2ccc(C(F)(F)F)cc2)c1)OCC1CCCCC1
[1]
  Activity: inactive
[2]
  pIC50: 4.76

## O=C(Nc1cccc(-c2ccccc2)c1)OCCc1ccccc1
[1]
  Activity: inactive
[2]
  pIC50: 4.77

## COc1ccc(-c2ccc(-c3cn(C(=O)N4CCCCC4c4ccccc4)nn3)cc2)cc1 (configuration not stated)
[3]
  Activity: inactive

## CCCCCCCC/C=C\CCCCCCCC(=O)NCC
[4]
  Activity: inactive
[5]
  inhibition: 99%

## O=C(Nc1cccc(-c2ccc(F)cc2)c1)OCC1CCCCC1
[1]
  Activity: inactive
[2]
  pIC50: 4.57

## O=C(Nc1cccc(-c2ccc(C(F)(F)F)cc2)c1)OCc1ccccc1
[6]
  Activity: 2.96%
[5]
  inhibition: 15%
[1]
  Activity: Active
[7]
  inhibition: Active
[2]
  pIC50: 5.03
[8]
  Activity: 82%
[9]
  inhibition: Active
[10]
  pIC50: 5.35
[11]
  Activity: 64.51%
[12]
  Activity: 9.89%
[13]
  Activity: 22.65%

## O=C(Nc1cccc(-c2ccccc2)c1)OCc1ccco1
[2]; b16-f10
  IC50: Nd(Insoluble)
[10]
  IC50: Nd(Insoluble)

## O=C(Nc1cccc(-c2ccccc2)c1)Nc1cccc(-c2ccccc2)c1
[14]
  pEC50: 5.24

## O=C(Oc1ccc([N+](=O)[O-])cc1)N1CCC(C(O)(c2ccc3c(c2)OCO3)c2ccc3c(c2)OCO3)CC1
[15]
  Activity: Active

## O=C(Nc1cccc(-c2ccccc2)c1)OC1CCCCC1
[6]
  Activity: 5.48%
[1]
  Activity: inactive
[2]
  pIC50: 4.70
[8]
  Activity: 66%
[10]
  pIC50: 5.04
[11]
  Activity: 79.55%
[12]
  Activity: 1.43%
[13]
  Activity: 13.54%

## O=C(Nc1cccc(-c2ccc(F)cc2)c1)OCc1ccccc1
[1]
  Activity: inactive
[2]
  pIC50: 4.81

## O=C(Nc1cccc(-c2ccccc2)c1)OCc1ccccc1
[1]
  Activity: inactive
[2]
  pIC50: 4.78
[10]
  pIC50: 4.95
